PAD4 FP inh: inhibitors of human PAD4 | 0.41% of 330,000 active | recombinant PAD4, RCA probe fluorescence polarization | AID 485272 | inhibition, % at 6.36 µM;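 active means percent inhibition above a cutoff equal to the mean of all tested compounds plus 3 SD, cut at about 15% in these data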;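 further: 0% = PAD4 with RCA probe and DMSO and 100% = probe without PAD4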
TDP2 absorb: TDP2 (human) inhibition, absorbance primary screen | O95551 | recombinant TDP2, T5PNP hydrolysis, p-nitrophenol absorbance 415 nm | inhibition, % at 12.8 µM | 0.34% of 370,000 active | AID 720702;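 active means inhibition above the mean of all tested compounds plus 3 SD, set per campaign, cut at about 25% in these data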;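 further: 0% = DMSO with enzyme and 100% = buffer with substrate but no TDP2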
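Material: recombinant human TDP2; quantity: TDP2 enzyme at 120 nM final; medium: Tris-HCl pH 7.5 with MgCl2; compound: single concentration, 12.8 µM nominal, with 1% DMSO; incubation: 2 h enzyme incubation at 37 °C; signal: epi absorbance; measure: percent inhibition; benchmarks: high control without enzyme, low control DMSO plus TDP2; repeats: singlicate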
PRMT1 FP inh: inhibitors of human PRMT1; inhibition, % at 2.79 µM; recombinant PRMT1, activity-based probe fluorescence polarization; AID 652257; 1.3% of 370,000 active;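 active means inhibition above about 21% made by adding two undisclosed values, limit read from the data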
E coli Lon inh: inhibits E. coli Lon protease. inhibition, % at 7.94 µM. P0A9M0. purified E. coli Lon protease, fluorescence polarization. 0.42% of 360,000 active; in the data active means inhibition above about 13%, passing the limit was not always enough;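 further: 0% = enzyme with probe and DMSO and 100% = no enzyme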
Target sequence (P0A9M0 whole entry, looked up): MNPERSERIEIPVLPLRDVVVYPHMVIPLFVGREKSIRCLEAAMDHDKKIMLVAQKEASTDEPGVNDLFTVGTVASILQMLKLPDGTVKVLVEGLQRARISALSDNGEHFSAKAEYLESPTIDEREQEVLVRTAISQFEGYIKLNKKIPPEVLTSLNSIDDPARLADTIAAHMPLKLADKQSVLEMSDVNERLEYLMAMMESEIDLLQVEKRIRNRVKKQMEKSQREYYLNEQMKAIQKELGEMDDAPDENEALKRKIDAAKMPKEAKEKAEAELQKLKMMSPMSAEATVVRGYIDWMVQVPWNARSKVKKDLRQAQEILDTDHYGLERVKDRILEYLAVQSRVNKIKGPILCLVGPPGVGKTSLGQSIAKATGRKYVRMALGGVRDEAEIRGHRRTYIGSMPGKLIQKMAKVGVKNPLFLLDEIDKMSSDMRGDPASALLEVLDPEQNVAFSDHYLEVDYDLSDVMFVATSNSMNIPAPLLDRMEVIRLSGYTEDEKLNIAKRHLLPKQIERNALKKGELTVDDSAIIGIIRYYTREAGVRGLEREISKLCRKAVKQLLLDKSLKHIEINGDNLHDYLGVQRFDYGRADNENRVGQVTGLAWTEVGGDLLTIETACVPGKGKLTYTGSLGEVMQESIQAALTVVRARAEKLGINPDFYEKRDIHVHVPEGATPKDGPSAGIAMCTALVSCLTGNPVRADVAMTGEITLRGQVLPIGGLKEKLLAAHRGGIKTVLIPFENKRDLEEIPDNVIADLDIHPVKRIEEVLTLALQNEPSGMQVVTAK
GSTO1 counter: counter-screen for RBBP9 inhibitors: inhibitors of human GSTO1; recombinant GSTO1, activity-based probe fluorescence polarization; 1.1% of 300,000 active; inhibition, % at 5.96 µM; P78417;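 active means inhibition above the campaign mean inhibition plus 3 SD, cut at about 35% in these data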;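 further: 0% = GSTO1-1 with DMSO and 100% = wells lacking GSTO1-1 enzyme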
Numbers without * were called inactive; . = not tested or not shown. The list is not random: actives were taken first. Their share in the collection is about 2.5%.

SMILES | PAD4 FP inh | TDP2 absorb | PRMT1 FP inh | E coli Lon inh | GSTO1 counter
CCCC#Cc1ccc(CC[C@H]2O[C@H]3CC[C@H](CO)O[C@H]3C[C@H]2NC(=O)CN2CCOCC2)cc1 | . | -5.9 | -7.1 | . | .
COc1ccc(SC[C@H](Cc2ccccc2)N2CC[C@@H](C)CCC2=O)cc1 | -1.3 | -10.2 | 1.8 | 0.7 | .
Cc1ccc(Nc2n[nH]c(=S)s2)cc1F | . | 1.2 | 21.5* | 6.2 | .
O=C1CSC(=S)N1Nc1ccccc1 | . | 8.3 | 23.6* | -164.9 | .
Nc1cccc2[nH]c(C(F)(F)F)nc12 | -13.0 | 32.1* | 7.4 | 5.7 | 3.8
CCCN(CCC)S(=O)(=O)c1ccc(Cl)c([N+](=O)[O-])c1 | -4.0 | 3.2 | 1.7 | -1.1 | 35.5*
CC(=O)Nc1ccc(S(=O)(=O)NCC(=O)N2CCN(S(=O)(=O)c3cccs3)CC2)cc1 | 10.0 | -1.3 | 24.4* | 2.4 | .
COc1ccc(OCc2nnc(SCC(=O)N(C)Cc3ccccc3)n2N)cc1 | -1.3 | -0.6 | 21.4* | -8.4 | -1.9
Oc1ccc(O)c(Cc2nc3ccccc3s2)c1 | -7.3 | 3.6 | 49.4* | 9.0 | 61.4*
Cc1cc(C(=O)NCCN2CCCCC2C)n(-c2ccccc2)n1 (stereo unspecified) | 0.2 | 3.4 | 0.7 | 2.4 | 0.0
COC(=O)c1ccc2cc(OC)c(OC)cc2c1 | . | 1.1 | 0.3 | -17.9 | .
COC[C@@H]1CCCN1c1ccc2c(c1)O[C@@H]1CCN(C1)S2(=O)=O | . | -4.4 | 0.0 | . | .
C=CCN(C(=O)c1csnn1)C(C(=O)NCc1ccc(F)cc1)c1cccs1 (stereo unspecified) | -7.0 | -4.9 | -1.2 | -3.6 | 8.9
Cc1oc2c(CN(C)C)c(O)ccc2c(=O)c1-c1cscn1 | -4.5 | 37.6* | -3.0 | 0.0 | 2.4
O=C1/C(=C/Nc2ccc3c(c2)OCO3)CCc2ccccc21 | 0.1 | 3.4 | 22.8* | -29.9 | 14.4
CC(C)c1cccc(C(C)C)c1NC(=O)CN1C(=O)NC2(CCCC2)C1=O | 3.3 | 1.0 | -2.1 | -6.6 | 5.1
CCn1c2ccccc2c2n[nH]c(=S)nc21 | 3.9 | 5.2 | 0.7 | -7.2 | 3.9
COc1cccc(CCc2nnc(N)s2)c1 | 2.8 | -8.8 | 22.6* | 3.8 | -0.6
CS(=O)(=O)Nc1nc2n(n1)C(c1ccccc1)C=C(c1ccc(Br)cc1)N2 (stereo unspecified) | 0.2 | . | . | 99.3* | 0.3
COC(=O)C1CN(Cc2ccc(OC)cc2)CCS(=O)(=O)N1Cc1cn(Cc2ccc(C)cc2)nn1 (stereo unspecified) | . | -4.0 | -4.0 | . | .
CC1(C(=O)NCc2ccc(Cl)cc2)CCN1C(=O)Cc1ccc(Cl)cc1Cl (stereo unspecified) | . | 1.2 | -2.4 | -1.1 | .
COCC(C)n1c(SC(C)C(=O)NC2CCCCC2C)nc2ccccc2c1=O (stereo unspecified) | -2.9 | 21.2 | -1.8 | -7.9 | 3.1
O=C(Nc1cccc(S(=O)(=O)NC2=NCCC2)c1)C1CCC1 | -2.2 | -8.9 | 1.4 | -3.1 | -1.8
O=C(/C=C/c1ccco1)Nc1nc(-c2ccccn2)cs1 | -4.6 | -2.8 | 23.0* | -2.5 | 12.5
Cc1ccc(/C=C/C(=O)NCCc2c[nH]c3ccccc23)o1 | 0.5 | -9.2 | 5.0 | 3.2 | 6.5
SMILES | PAD4 FP inh | TDP2 absorb | PRMT1 FP inh | E coli Lon inh | GSTO1 counter
CCN(CC)Cc1cc(Nc2c3ccccc3nc3c4ccccc4n(C)c23)cc(CN(CC)CC)c1O | . | -12.1 | 44.6* | -2.9 | .
CC(=O)Nc1ccc(C(=S)NCCCO)cc1 | -2.4 | -17.3 | 22.0* | 1.1 | 2.8
N#CC1=C(N)SC(N)=C(C#N)C1c1ccc([N+](=O)[O-])cc1 | -5.5 | 2.0 | 30.9* | -106.7 | 1.0
O=C(CSc1nc2ccccc2c(=O)[nH]1)c1ccc(O)c(O)c1 | -1.1 | -8.7 | 22.6* | -4.2 | 29.0
O=C(NCCc1ccccc1)C1CCN(S(=O)(=O)N2CCCC2)CC1 | -5.0 | -6.3 | 3.4 | -2.6 | 5.1
O=C(CSc1nnc(CNC(=O)c2ccccc2)o1)Nc1ccc2c(c1)OCCO2 | 1.1 | -5.4 | 1.0 | 10.0 | 0.5
CCOC(=O)c1csc(NC(=O)C2CCCN(S(=O)(=O)c3ccccc3[N+](=O)[O-])C2)n1 (stereo unspecified) | . | 9.8 | 4.8 | . | .
O=C(O)/C=C/C(=O)Nc1c(F)cccc1F | 1.3 | 18.4 | 22.1* | -2.1 | 10.1
CN1c2ccccc2C(O)=C(C(=S)Nc2ccccc2)S1(=O)=O | -3.6 | -0.5 | 21.8* | 0.7 | -12.9
CCC(C)(C)n1nnnc1C(c1ccc(O)c(OC)c1)N1CCc2ccccc2C1 (stereo unspecified) | 2.8 | 0.0 | 23.2* | 0.2 | 5.9
COc1ccc(/C=N/Nc2nc3ccccc3c(=O)n2-c2ccccc2)cc1OC | 0.2 | -0.4 | -2.1 | 6.5 | -1.1
Cc1cc(C)c(C)c(OC(=O)c2sc(Cl)nc2C)c1 | -0.3 | -9.4 | -0.8 | 1.7 | 36.1*
O=C(NCCc1ccccn1)c1ccc2c(c1)ncn2C1CCCCC1 | . | 6.4 | 1.4 | . | .
CCOc1ccc(C(=O)OCC(=O)N2CCCC2)cc1OCC | 1.2 | -8.7 | 0.6 | -2.8 | 2.1
Cc1ccc(N=C2NC(=O)/C(=C/C=C/c3ccco3)S2)cc1 | -17.8 | 5.4 | 23.0* | -29.3 | 9.2
Cc1c(O)nc(SCC(=O)Nc2ccc3c4c(cccc24)CC3)n(-c2ccc(F)cc2)c1=O | 2.4 | 0.6 | 24.6* | -2.9 | 9.8
N#Cc1ccc(CN2CCN(C(=O)Cn3nc(C(N)=O)c4ccccc4c3=O)CC2)cc1 | 7.8 | 7.1 | 1.3 | -0.8 | 0.5
Cc1csc(NC(=O)c2cc(-c3ccco3)nc3ccccc23)n1 | -4.5 | -13.8 | 23.5* | -5.8 | 10.0
O=C(OCc1cn(Cc2ccc(F)cc2F)nn1)N1CCCC1 | . | -2.5 | 2.2 | . | .
O=C(/C=C1\NC2(CCCC2)Cc2ccccc21)N1CCOCC1 | -1.3 | 4.7 | 27.5* | -5.1 | -3.9
COC(=O)C1=C(O)/C(=C\c2ccc(CNC(=O)C(=O)Nc3ccc(C)cc3)o2)N=C1C | -1.1 | 3.9 | 19.7 | -13.4 | 24.9
CCc1nnc(NC(=O)CSc2nc3c(c(=O)n2CC)SC(C)C3)s1 (stereo unspecified) | -2.7 | 12.4 | 0.1 | 10.7 | 35.1*
CNC(=S)N/N=C1\C(=O)c2cccc3cccc1c23 | -1.7 | 5.3 | -1.4 | 6.7 | -0.5
COC(=O)C1CN(CCO)CCS(=O)(=O)N1Cc1cccc(Cl)c1 (stereo unspecified) | . | 5.9 | -2.5 | . | .
c1ccc(-c2nc(-c3ccco3)n3ccccc23)cc1 | -17.8 | 10.6 | 23.7* | -16.8 | 5.5
SMILES | PAD4 FP inh | TDP2 absorb | PRMT1 FP inh | E coli Lon inh | GSTO1 counter
O=C(O)/C=C\C(=O)Nc1ccc(N2CCN(c3ccc(Cl)c(Cl)c3)CC2)cc1 | -3.1 | -0.2 | 7.7 | 3.4 | 27.9
COc1ccccc1C1C=C(c2ccc(Cl)cc2)Nc2nc(NS(C)(=O)=O)nn21 (stereo unspecified) | 0.0 | . | . | . | 12.1
COC(=O)c1ccc2nc(-c3cccc(Cl)c3)c(Cc3cccc(Cl)c3)n2c1 | . | 9.7 | 1.3 | 0.8 | .
O=C(Nc1cccc(S(=O)(=O)NC2=NCCC2)c1)c1cc(-c2ccco2)nc2ccccc12 | -6.2 | -1.2 | 14.4 | -0.6 | 60.5*
O=C(CCS(=O)(=O)c1ccc(Br)s1)N1CCc2ccccc21 | -4.5 | -2.2 | -3.0 | -1.3 | 35.9*
CC(=O)Nc1ccc(-c2ccnc3c2CC(C)(C(=O)NCC2CC2)O3)cc1 (stereo unspecified) | . | -0.3 | 6.7 | -4.7 | .
C=CC[C@H]1c2ccccc2[C@H]2N3N=Cc4ccccc4[C@H]3[C@H](CCCC)C(=O)N2N1C(=O)NCc1ccccc1 | . | 5.0 | -0.7 | . | .
CCC(/C=C1\Sc2ccc(OC)cc2N1CC)=C\c1sc2ccc(OC)cc2[n+]1CCCS(=O)(=O)[O-] | -154.3 | -0.7 | 61.2* | -12.8 | -145.7

Assay outcomes deposited in PubChem BioAssay by The Scripps Research Institute Molecular Screening Center.
